Experimental data taken from ChEMBL document CHEMBL1212705, “Gene expression signatures and small-molecule compounds link a protein kinase to Plasmodium falciparum motility” (Nat Chem Biol, 2008).
Activity calls are given as the source filed them. No cut-off for these calls is given here.

Assays:
Plasmodium falciparum [1] = experiment: Antiplasmodial activity against chloroquine-resistant Plasmodium falciparum W2 after 72 hrs by SYBR green assay; assay type: functional, organism-based; settings: W2, 72 h
Procedure, shortened: (§1)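 Parasites grown in human O+ erythrocytes in RPMI with human serum and albumax. For the assay, serially diluted compounds were added to screening medium (RPMI, 4.16 mg/ml albumax) at 2.5% hematocrit and 0.3% parasitemia, then incubated 72 h in 93% N2/4% CO2/3% O2. DMSO served as baseline and uninfected erythrocytes as background. SYBR Green fluorescence was read at 520 nm to give EC50.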

Plasmodium falciparum [2] = experiment: Antiplasmodial activity against multidrug-resistant Plasmodium falciparum Dd2 after 72 hrs by SYBR green assay; assay type: functional, organism-based; settings: Dd2, 72 h; procedure, shortened: as §1
Plasmodium falciparum [3] = experiment: Binding affinity to Plasmodium falciparum PFL1545c at 2.5 mM by LC/MS/MS analysis
Procedure, shortened: (§2)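 P. falciparum parasite lysate was incubated with agarose-immobilized inhibitor and washed extensively. Retained proteins were eluted with urea, resolved by SDS-PAGE and identified by LC/MS/MS. In a competition arm, free inhibitor (2.5 mM) was added to the lysate before incubation with the beads under identical conditions.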

Plasmodium falciparum [4] = experiment: Binding affinity to Plasmodium falciparum PF13_0304 at 2.5 mM by LC/MS/MS analysis; procedure, shortened: as §2
[5] = Cytotoxicity against human HuH7 cells after 72 hrs by Cell Titer Glo assay; assay type: cell-based, Huh-7; settings: read-out: ED50
Procedure, shortened: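 Cells seeded at 250 per well in DMEM with 5% fetal bovine serum. Compound added the next day, followed by 72 h culture to match the parasite proliferation assay. Viability read by Cell Titer Glo luminescence.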

Plasmodium falciparum [6] = experiment: Binding affinity to Plasmodium falciparum CDPK1 at 2.5 mM by LC/MS/MS analysis; procedure, shortened: as §2
Plasmodium falciparum [7] = experiment: Antimicrobial activity against Plasmodium falciparum 3D7 infected in human erythrocytes after 48 hrs by microscopy
Plasmodium falciparum [8] = experiment: Binding affinity to Plasmodium falciparum PF10_0153 at 2.5 mM by LC/MS/MS analysis; procedure, shortened: as §2
[9] = Cmax in BALB/c mouse at 20 mg/kg single oral dose after 24 hrs by LC/MS/MS analysis; settings: in vivo
Plasmodium falciparum [10] = experiment: Binding affinity to Plasmodium falciparum PFE1155c at 2.5 mM by LC/MS/MS analysis; procedure, shortened: as §2
Toxoplasma gondii [11] = experiment: Antimicrobial activity against Toxoplasma gondii […] infected in african green monkey BSC1 cells assessed as parasite invasion at 50 uM after 90 mins by microscopy relative to control
Toxoplasma gondii [12] = experiment: Antimicrobial activity against Toxoplasma gondii […] infected in african green monkey BSC1 cells assessed as parasite invasion at 25 uM after 48 hrs by microscopy relative to control; assay type: functional, BSC-1
Plasmodium falciparum [13] = experiment: Binding affinity to Plasmodium falciparum PF14_0439 at 2.5 mM by LC/MS/MS analysis; procedure, shortened: as §2
Plasmodium falciparum [14] = experiment: Antimicrobial activity against Plasmodium falciparum schizonts infected in human erythrocytes assessed as minimal effect on parasite cell cycle at 450 nM treated 12 hrs after release of ring stage by microscopy
Plasmodium falciparum [15] = experiment: Antimicrobial activity against Plasmodium falciparum schizonts infected in human erythrocytes assessed as minimal effect on parasite cell cycle at 450 nM treated 24 hrs after release of ring stage by microscopy
Plasmodium falciparum [16] = experiment: Binding affinity to Plasmodium falciparum PFI0235w at 2.5 mM by LC/MS/MS analysis; procedure, shortened: as §2
Plasmodium falciparum [17] = experiment: Binding affinity to Plasmodium falciparum PFF0160c at 2.5 mM by LC/MS/MS analysis; procedure, shortened: as §2
Plasmodium falciparum [18] = experiment: Antimicrobial activity against Plasmodium falciparum 3D7 schizonts infected in human erythrocytes assessed as effect on parasitemia at 225 to 450 nM after 48 hrs by microscopy
Plasmodium falciparum [19] = experiment: Binding affinity to Plasmodium falciparum PFL0185c at 2.5 mM by LC/MS/MS analysis; procedure, shortened: as §2
Plasmodium falciparum [20] = experiment: Binding affinity to Plasmodium falciparum PFI0180w at 2.5 mM by LC/MS/MS analysis; procedure, shortened: as §2
Plasmodium falciparum [21] = experiment: Upregulation of proteasome gene expression in Plasmodium falciparum at 460 nM after 48 hrs by microarray analysis; assay type: functional, organism-based
Procedure, shortened: (§3)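 P. falciparum 3D7 was grown in human O+ erythrocytes. Heterogeneous, unsynchronized parasites were incubated with 460 nM compound for 24 or 48 h, then compared with untreated parasites on a full-genome microarray. Transcript changes were called by a statistical test.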

Plasmodium falciparum [22] = experiment: Binding affinity to Plasmodium falciparum PF14_0102 at 2.5 mM by LC/MS/MS analysis; procedure, shortened: as §2
[23] = Half life in BALB/c mouse 20 mg/kg single oral dose by LC/MS/MS analysis; settings: in vivo
Plasmodium falciparum [24] = experiment: Binding affinity to Plasmodium falciparum PF14_0096 at 2.5 mM by LC/MS/MS analysis; procedure, shortened: as §2
Plasmodium falciparum [25] = experiment: Binding affinity to Plasmodium falciparum PF08_0054 at 2.5 mM by LC/MS/MS analysis; procedure, shortened: as §2
Toxoplasma gondii [26] = experiment: Antimicrobial activity against Toxoplasma gondii […] infected in african green monkey BSC1 cells assessed as parasite invasion at 3.1 uM after 48 hrs by microscopy relative to control; assay type: functional, BSC-1
Plasmodium yoelii = experiment: Antiplasmodial activity blood stage Plasmodium yoelii infected in BALB/c mice (Mus musculus) assessed as delay in onset of parasitaemia at 10 mg/kg, perorally BID for 6 days measured after 6 days post infection by Peter's test; assay type: functional, organism-based; design: dose 10 mg/kg
Toxoplasma gondii [27] = experiment: Antimicrobial activity against Toxoplasma gondii […] infected in african green monkey BSC1 cells assessed as parasite invasion at 6.25 uM after 48 hrs by microscopy relative to control; assay type: functional, BSC-1
Plasmodium falciparum [28] = experiment: Binding affinity to Plasmodium falciparum PFL1170w at 2.5 mM by LC/MS/MS analysis; procedure, shortened: as §2
Plasmodium falciparum [29] = experiment: Binding affinity to Plasmodium falciparum PF11_0351 at 2.5 mM by LC/MS/MS analysis; procedure, shortened: as §2
Toxoplasma gondii [30] = experiment: Antimicrobial activity against Toxoplasma gondii […] infected in african green monkey BSC1 cells assessed as inhibition of parasite invasion at 1.56 uM after 48 hrs by microscopy relative to control; assay type: functional, organism-based; settings: BSC-1
Plasmodium falciparum [31] = experiment: Upregulation of DNA replication gene expression in Plasmodium falciparum at 460 nM after 48 hrs by microarray analysis; assay type: functional, organism-based; procedure, shortened: as §3
[32] = Cytotoxicity against CHO cells after 72 hrs by Cell Titer Glo assay; assay type: cell-based, Cricetulus griseus; settings: chinese hamster, read-out: ED50
Procedure, shortened: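 Cells were seeded at 250 per well in DMEM with 5% FBS in 1,536-well plates, and compound was added the next day. Culture ran 72 h, matching the parasite proliferation assay. Viability was read by Cell Titer Glo luminescence, and EC50 was derived.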

Plasmodium falciparum [33] = experiment: Antiplasmodial activity against Plasmodium falciparum 3D7 after 72 hrs by SYBR green assay; assay type: functional, organism-based; settings: 3D7, 72 h
Plasmodium falciparum [34] = experiment: Antiplasmodial activity against multidrug-resistant Plasmodium falciparum FCB after 72 hrs by SYBR green assay; assay type: functional, organism-based; procedure, shortened: as §1

## N[C@H]1CC[C@H](Nc2nc(Nc3ccc(C(=O)N4CCCCC4)cc3)c3ncn(-c4cccc(F)c4)c3n2)CC1 [PURFALCAMINE]
Plasmodium falciparum [1]
  EC50: 0.179 µM
Plasmodium falciparum [2]
  EC50: 0.259 µM
Plasmodium falciparum [3]
  Activity: inactive
Plasmodium falciparum [4]
  Activity: inactive
[5]
  CC50 at 72 h: 5.48 µM
Plasmodium falciparum [6]
  Activity: Active
Plasmodium falciparum [7]; Plasmodium falciparum 3D7
  EC90: 0.414 µM
Plasmodium falciparum [7]; Plasmodium falciparum 3D7, 48 h
  EC50: 0.23 µM
Plasmodium falciparum [8]
  Activity: inactive
[9]
  Cmax: 2600 nM
Plasmodium falciparum [10]
  Activity: inactive
Toxoplasma gondii [11]
  Activity: <=20%
Toxoplasma gondii [12]
  Activity: <=20%
Plasmodium falciparum [13]
  Activity: inactive
Plasmodium falciparum [14]
  Activity: Active
Plasmodium falciparum [15]
  Activity: Active
Plasmodium falciparum [16]
  Activity: inactive
Plasmodium falciparum [17]
  Activity: inactive
Plasmodium falciparum [18]
  Activity: Active
Plasmodium falciparum [19]
  Activity: inactive
Plasmodium falciparum [20]
  Activity: inactive
Plasmodium falciparum [21]
  Activity: Active
Plasmodium falciparum [22]
  Activity: inactive
[23]
  half-life: 3.1 h
Plasmodium falciparum [24]
  Activity: inactive
Plasmodium falciparum [25]
  Activity: inactive
Toxoplasma gondii [26]
  Activity: 60%
Plasmodium yoelii
  Activity: Active
Toxoplasma gondii [27]
  Activity: 20%
Plasmodium falciparum [28]
  Activity: inactive
Plasmodium falciparum [29]
  Activity: inactive
Toxoplasma gondii [30]
  inhibition: inactive
Plasmodium falciparum [31]
  Activity: Active
[32]
  CC50 at 72 h: 12.3 µM
Plasmodium falciparum [33]
  EC50: 0.23 µM
Plasmodium falciparum [34]
  EC50: 0.169 µM
